Measured values taken from ChEMBL document CHEMBL1158803, “Xanthone and sesquiterpene derivatives from the fruits of Garcinia scortechinii” (2005).
Converted amounts (≈) assume the structure as drawn.

What follows are compounds tested on Staphylococcus aureus (assay: Antibacterial activity against methicillin-resistant Staphylococcus aureus after 18 hrs by agar microdilution method).
Type: functional
Outline: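 Agar microdilution; compounds in DMSO, serial 2-fold dilutions mixed 1:100 into melted Mueller-Hinton agar, final 128 to 0.03 µg/mL. Clinical MRSA isolate (Songklanakarin Hospital) inoculum spotted on agar wells, incubated 35 °C for 18 h. MIC taken as lowest concentration inhibiting visible growth. Vancomycin positive control; DMSO-agar growth control.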

**Q.** With `CN[C@H](CC(C)C)C(=O)N[C@H]1C(=O)N[C@@H](CC(N)=O)C(=O)N[C@H]2C(=O)N[C@H]3C(=O)N[C@H](C(=O)N[C@H](C(=O)O)c4cc(O)cc(O)c4-c4cc3ccc4O)[C@H](O)c3ccc(c(Cl)c3)Oc3cc2cc(c3O[C@@H]2O[C@H](CO)[C@@H](O)[C@H](O)[C@H]2O[C@H]2C[C@](C)(N)[C@H](O)[C@H](C)O2)Oc2ccc(cc2Cl)[C@H]1O` [VANCOMYCIN] as the compound, how does the MIC read?
**A.** Its MIC is 1.38 µM (≈ 2 µg/mL).

**Q.** For `CO[C@]12C=C3C(=O)c4c(O)c(CC=C(C)C)c5c(c4O[C@]34[C@H](C1)C(C)(C)O[C@]4(C/C=C(/C)C(=O)O)C2=O)C(C)(C)[C@H](C)O5` [SCORTECHINONE B], which MIC is on record?
**A.** Its MIC is 3.38 µM (≈ 2 µg/mL).

**Q.** With `COC1Cc2c(oc3c(CC=C(C)C)c4c(c(O)c3c2=O)C(C)(C)C(C)O4)C2=C1[C@@](C/C=C(\C)C(=O)O)(C(=O)O)OC2(C)C` (stereo partly specified) [SCORTECHINONE X] as the compound, how does the MIC read?
**A.** The MIC was > 210 µM.

**Q.** Which MIC does the source give for `COc1cc2c(=O)c3c(O)c4c(c(CC=C(C)C)c3oc2c2c1[C@@](C/C=C(\C)C(=O)O)(C(=O)O)OC2(C)C)OC(C)C4(C)C` (stereo partly specified) [SCORTECHINONE W] here?
**A.** Its MIC is 52.8 µM (≈ 32 µg/mL).

**Q.** With `CO[C@H]1[C@@H]2C(=O)c3c(O)c(CC=C(C)C)c4c(c3O[C@]23[C@@H]2C[C@@]1(OC)C(=O)[C@@]3(C/C=C(\C)C=O)OC2(C)C)C(C)(C)[C@@H](C)O4` [SCORTECHINONE T] as the compound, how does the MIC read?
**A.** Its MIC is > 105 µM.

**Q.** Which MIC does the source give for `COc1cc2c(=O)c3c(O)c(CC=C(C)C)c4c(c3oc2c2c1[C@@](C/C=C(\C)C(=O)O)(C(=O)O)OC2(C)C)C(C)(C)[C@@H](C)O4` [SCORTECHINONE V] here?
**A.** Its MIC is 106 µM (≈ 64.3 µg/mL).

**Q.** Which MIC does the source give for `CC(C)=CCc1c2c(c3oc4c(C(C)(C)O)cc(O)cc4c(=O)c3c1O)C(C)(C)[C@@H](C)O2` [SCORTECHINONE U] here?
**A.** Its MIC is > 292 µM.

**Q.** How did the MIC turn out when `CO[C@]12C=C3C(=O)c4c(O)c(CC=C(C)C)c5c(c4O[C@]34[C@H](C1)[C@](C)(CO)O[C@]4(CC=C(C)C)C2=O)C(C)(C)[C@@H](C)O5` was run?
**A.** Its MIC is > 221 µM.

**Q.** For `C=C(C)C(O)Cc1c(O)c2c(c3c1O[C@H](C)C3(C)C)O[C@@]13[C@@H]4C[C@@](OC)(C(=O)[C@@]1(C/C=C(/C)C(=O)O)OC4(C)C)[C@@H](OC)[C@@H]3C2=O` (stereo partly specified) [SCORTECHINONE S], which MIC is on record?
**A.** The MIC was 100 µM (≈ 64.1 µg/mL).

**Q.** Which MIC does the source give for `C=C(C)C(O)Cc1c(O)c2c(c3c1O[C@H](C)C3(C)C)O[C@@]13C(=C[C@@]4(OC)C[C@@H]1C(C)(C)O[C@]3(C/C=C(/C)C(=O)O)C4=O)C2=O` (stereo partly specified) [SCORTECHINONE R] here?
**A.** The MIC was > 210 µM.

**Q.** Which MIC does the source give for `CO[C@H]1[C@@H]2C(=O)c3c(O)c(CC=C(C)C)c4c(c3O[C@]23[C@@H]2C[C@@]1(OC)C(=O)[C@@]3(C/C=C(/C)C(=O)O)OC2(C)C)C(C)(C)[C@@H](C)O4` [SCORTECHINONE I] here?
**A.** Its MIC is 12.8 µM (≈ 8 µg/mL).
